In ChEMBL document CHEMBL1129609, “Synthesis and antiviral activity evaluation of some new aminoadamantane derivatives. 2” (1996):
Values after ≈ are worked out from the molar mass of the structure shown.

What was measured:
[1] = system: Human immunodeficiency virus 2; experiment: Antiviral activity against HIV-2 virus infected CEM cell lines.; format: functional, CCRF-CEM
[2] = system: CCRF-CEM; experiment: Cytotoxicity against CEM cell lines.; format: functional; details: Homo sapiens
[3] = system: Human immunodeficiency virus 1; experiment: Antiviral activity against HIV-1 virus infected CEM cell lines.; format: functional, CCRF-CEM
[4] = system: Human alphaherpesvirus 1; experiment: Antiviral activity against HSV-1 virus infected HEF cell lines.; format: functional
In short: (§1)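 Human embryonic fibroblasts, from embryonic lung or embryonic skin-muscle, infected with the virus. Endpoint is the minimum inhibitory concentration that reduces virus-induced cytopathicity by 50%. Values are averages of at least two separate experiments.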

[5] = system: Human alphaherpesvirus 2; experiment: Antiviral activity against HSV-2 virus infected HEF cell lines.; format: functional; in short: as §1
[6] = system: Human alphaherpesvirus 1; experiment: Antiviral activity against TK-HSV-1 virus infected HEF cell lines.; format: functional; in short: as §1
[7] = system: HEF; experiment: Effects on cell morphology of HEF cell lines.; format: functional; details: Homo sapiens
In short: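 Human embryonic skin-muscle fibroblasts were examined under the microscope for changes in normal cell morphology. The value is the minimum concentration causing a microscopically detectable alteration, averaged from at least two separate experiments.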

[8] = system: Vaccinia virus; experiment: Antiviral activity against vaccinia virus infected HEF cell lines.; format: functional; details: Orthopoxvirus vaccinia; in short: as §1
[9] = system: Enterovirus C; experiment: Antiviral activity against polio 1 virus infected HeLa cell lines.; format: functional
In short: (§2)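 Vero (African green monkey kidney), HeLa (human epithelial) or HEL (human embryonic lung) cell monolayers infected with the virus. Readout is the minimum inhibitory concentration that reduces virus-induced cytopathicity by 50%. Values are averages of at least two separate experiments.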

[10] = system: Vesicular stomatitis virus; experiment: Antiviral activity against vesicular stomatitis virus infected HeLa cell lines.; format: functional; in short: as §2
[11] = system: Coxsackievirus B4; experiment: Antiviral activity against Coxsackie B4 virus infected HeLa cell lines.; format: functional; details: Enterovirus B; in short: as §2
[12] = system: Human betaherpesvirus 5; experiment: Antiviral activity against HCMV virus infected HEL cell lines.; format: functional; in short: as §2
[13] = system: Human alphaherpesvirus 3; experiment: Antiviral activity against TK+VZV virus infected HEL cell lines.; format: functional; in short: as §2
[14] = system: Human alphaherpesvirus 3; experiment: Antiviral activity against TK-VZV virus infected HEL cell lines.; format: functional; in short: as §2
[15] = system: HEL; experiment: Inhibition of HEL cell proliferation.; format: functional; details: Homo sapiens
In short: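 Human embryonic lung fibroblasts were used for the proliferation assay. The value is the concentration that reduces cell proliferation by 50%, averaged from at least two separate experiments.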

[16] = system: MDCK; experiment: Antiviral activity tested against influenza A,H1N1 virus infected MDCK cell lines.; format: functional; details: Canis lupus familiaris
[17] = Antiviral activity against influenza A,H3N2 virus infected MDCK cell lines.; format: functional
[18] = system: Influenza B virus; experiment: Antiviral activity against influenza B virus infected MDCK cell lines.; format: functional
[19] = system: MDCK; experiment: Antiviral activity of compound was tested against morphology virus infected MDCK cell lines.; format: functional; details: Canis lupus familiaris
[20] = system: Semliki Forest virus; experiment: Antiviral activity against Semliki forest virus infected Vero cell lines.; format: functional; in short: as §2
[21] = system: Coxsackievirus B4; experiment: Antiviral activity against Coxsackie B4 virus infected vero cell lines.; format: functional; details: Enterovirus B; in short: as §2
[22] = system: Vero; experiment: Effects on cell morphology of Vero cell lines.; format: functional; details: Chlorocebus sabaeus
In short: (§3)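 HeLa (human epithelial) or Vero (African green monkey kidney) cells were examined under the microscope for changes in normal morphology. The value is the minimum concentration causing a detectable alteration, averaged from at least two separate experiments.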

[23] = system: Human respirovirus 3; experiment: Antiviral activity against parainfluenza 3 virus infected Vero cell lines.; format: functional; in short: as §2
[24] = system: Mammalian orthoreovirus 1; experiment: Antiviral activity against Reo 1 virus infected vero cell lines.; format: functional; in short: as §2
[25] = system: Sindbis virus; experiment: Antiviral activity against sindbis virus infected Vero cell lines.; format: functional; in short: as §2
[26] = Antiviral activity against influenza A,H2N2 virus infected MDCK cell lines.; format: functional
[27] = system: HeLa; experiment: Effects on cell morphology of HeLa cell lines.; format: functional; details: Homo sapiens; in short: as §3
[28] = system: Vesicular stomatitis virus; experiment: Antiviral activity against vesicular stomatitis virus infected HEF cell lines.; format: functional; in short: as §1
[29] = system: CCRF-CEM; experiment: Antiviral activity of compound was tested against viability virus infected CEM cell lines.; format: functional; details: Homo sapiens
[30] = system: CCRF-CEM; experiment: Antiviral activity of compound were tested against HIV-2 virus infected CEM cell lines.; format: functional; details: Homo sapiens
[31] = system: HEF; experiment: Antiviral activity of compound was tested against morphology virus infected HEF cell lines.; format: functional; details: Homo sapiens
[32] = system: HEL; experiment: Antiviral activity of compound was tested against proliferation virus infected HEL cell lines.; format: functional; details: Homo sapiens
[33] = system: HeLa; experiment: Antiviral activity of compound was tested against morphology virus infected HeLa cell lines.; format: functional; details: Homo sapiens
[34] = system: HeLa; experiment: Antiviral activity of compound was tested against polio-1 virus infected HeLa cell lines.; format: functional; details: Homo sapiens; in short: as §2
[35] = system: HeLa; experiment: Antiviral activity of compound was tested against stomatitis virus infected HeLa cell lines.; format: functional; details: Homo sapiens; in short: as §2
[36] = system: HEL; experiment: Antiviral activity of compound was tested against HCMV virus infected HEL cell lines.; format: functional; details: Homo sapiens; in short: as §2
[37] = system: HEL; experiment: Antiviral activity of compound was tested against TK+VZV virus infected HEL cell lines.; format: functional; details: Homo sapiens; in short: as §2
[38] = system: HEL; experiment: Antiviral activity of compound was tested against TK-VZV virus infected HEL cell lines.; format: functional; details: Homo sapiens; in short: as §2
[39] = system: HeLa; experiment: Antiviral activity of compound was tested against Coxsackie B4 virus infected HeLa cell lines.; format: functional; details: Homo sapiens; in short: as §2
[40] = system: MDCK; experiment: Antiviral activity of compound was tested against influenza A,H3N2 virus infected MDCK cell lines.; format: functional; details: Canis lupus familiaris
[41] = system: MDCK; experiment: Antiviral activity of compound was tested against influenza […] virus infected MDCK cell lines; format: functional; details: Canis lupus familiaris
[42] = system: Vero; experiment: Antiviral activity of compound was tested against sindbis virus infected vero cell lines.; format: functional; details: Chlorocebus sabaeus; in short: as §2
[43] = system: Vero; experiment: Antiviral activity of compound were tested against semliki forest virus infected vero cell lines.; format: functional; details: Chlorocebus sabaeus; in short: as §2
[44] = system: Vero; experiment: Antiviral activity of compound was tested against Coxsackie B4 virus infected vero cell lines.; format: functional; details: Chlorocebus sabaeus; in short: as §2
[45] = system: Vero; experiment: Antiviral activity of compound was tested against parainfluenza 3,[…] virus infected Vero cell lines.; format: functional; details: Chlorocebus sabaeus; in short: as §2
[46] = system: Vero; experiment: Antiviral activity of compound was tested against reo1 virus infected vero cell lines.; format: functional; details: Chlorocebus sabaeus; in short: as §2
[47] = system: Vero; experiment: Antiviral activity of compound was tested against morphology virus infected Vero cell lines.; format: functional; details: Chlorocebus sabaeus
[48] = system: CCRF-CEM; experiment: Antiviral activity of compound was tested against HIV-1 virus infected CEM cell lines.; format: functional; details: Homo sapiens

C1CNC(C23CC4CC(CC(C4)C2)C3)C1 (stereo unspecified)
MIC50 [1]: > 40 µg/mL
MIC50 [2]: 56 µg/mL (≈ 273 µM)
MIC50 [3]: > 40 µg/mL
MIC50 [4]: > 40 µg/mL
MIC50 [5]: > 40 µg/mL
MIC50 [6]: > 40 µg/mL
MIC50 [7]: 100 µg/mL (≈ 487 µM)
MIC50 [8]: > 40 µg/mL
MIC50 [9]: > 100 µg/mL
MIC50 [10]: > 100 µg/mL
MIC50 [11]: > 100 µg/mL
MIC50 [12]: > 50 µg/mL
MIC50 [13]: > 50 µg/mL
MIC50 [14]: > 50 µg/mL
MIC50 [15]: > 50 µg/mL
MIC50 [16]: 15.8 µg/mL (≈ 76.9 µM)
MIC50 [17]: 12.4 µg/mL (≈ 60.4 µM)
MIC50 [18]: 12 µg/mL (≈ 58.4 µM)
MIC50 [19]: 250 µg/mL (≈ 1220 µM)
MIC50 [20]: > 200 µg/mL
MIC50 [21]: > 200 µg/mL
MIC50 [22]: 400 µg/mL (≈ 1950 µM)
MIC50 [23]: > 200 µg/mL
MIC50 [24]: > 200 µg/mL
MIC50 [25]: > 200 µg/mL
MIC50 [26]: 0.6 µg/mL (≈ 2.92 µM)
MIC50 [27]: > 200 µg/mL
MIC50 [28]: > 40 µg/mL

CN1CCOCC12C1CC3CC(C1)CC2C3 (stereo unspecified)
MIC50 [29]: > 200 µg/mL
MIC50 [30]: > 200 µg/mL
MIC50 [4]: > 400 µg/mL
MIC50 [5]: > 400 µg/mL
MIC50 [6]: > 400 µg/mL
MIC50 [31]: > 400 µg/mL
MIC50 [8]: > 400 µg/mL
MIC50 [32]: > 50 µg/mL
MIC50 [33]: > 400 µg/mL
MIC50 [34]: > 400 µg/mL
MIC50 [35]: > 400 µg/mL
MIC50 [36]: > 50 µg/mL
MIC50 [37]: > 50 µg/mL
MIC50 [38]: > 50 µg/mL
MIC50 [39]: > 400 µg/mL
MIC50 [16]: 22 µg/mL (≈ 99.4 µM)
MIC50 [40]: 53 µg/mL (≈ 239 µM)
MIC50 [41]: 60 µg/mL (≈ 271 µM)
MIC50 [19]: > 250 µg/mL
MIC50 [42]: > 400 µg/mL
MIC50 [43]: > 400 µg/mL
MIC50 [44]: > 400 µg/mL
MIC50 [45]: > 400 µg/mL
MIC50 [46]: > 400 µg/mL
MIC50 [26]: 4.3 µg/mL (≈ 19.4 µM)
MIC50 [47]: > 400 µg/mL
MIC50 [48]: 158 µg/mL (≈ 714 µM)
MIC50 [28]: > 400 µg/mL
